High-throughput results as filed in PubChem.
Hits are enriched below; roughly 1.7% of the tested compounds scored in any of these assays.
IMP-1 inh = blocks Pseudomonas aeruginosa IMP-1 metallo-beta-lactamase. AID 1556. inhibition, % at 5.6 µM. 0.45% of 290,000 active. purified IMP-1, nitrocefin hydrolysis, epi-absorbance fluorescence;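 active = inhibition above the mean plus 3 SD of all compounds in the same screening run, cut at about 4.5% in these data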;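 note: 0% = IMP-1 with DMSO and 100% = DMSO wells lacking enzyme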
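Assay system: purified IMP-1; Quantity: IMP-1 0.2 nM before substrate addition; Medium: HEPES buffer pH 7.1 with ZnSO4 and Brij 35; Incubation: 15 min enzyme–compound preincubation, then 25 min nitrocefin reaction, 25 °C; Signal: fluorescence quenching readout, ex 480/em 530 nm; Controls: DMSO with and without IMP-1; Repeats: singlicate testing.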
PolyA inh = blocks polyadenylation in yeast reporter cells; S. cerevisiae SKY197-pL101 polyadenylation reporter, beta-gal luminescence; efflux-impaired pdr1/pdr3 knockout yeast; score 100 = 6 SD above DMSO; activity score, % at 12 µM; 0.02% of 300,000 active;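 active = lowest replicate activity score at least 50, where 100 means six control SD above control mean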;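 note: yeast exposed to compound for 9 h at 30 °C; higher score means more reporter readthrough which indicates perturbed polyadenylation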
procasp3 activ = activators of human procaspase-3 | P42574 | recombinant procaspase-3 D3A, Ac-DEVD-pNA absorbance 405 nm | 0.11% of 330,000 active | activation, % at 8.5 µM;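 active = activation above the mean of all tested compounds plus 3 SD, cut at about 21% in these data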;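 note: 0% = DMSO alone and 100% = DMSO wells spiked with extra 5 µM PC-3 D3A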
Target sequence (P42574 whole entry D9A/D28A/D175A): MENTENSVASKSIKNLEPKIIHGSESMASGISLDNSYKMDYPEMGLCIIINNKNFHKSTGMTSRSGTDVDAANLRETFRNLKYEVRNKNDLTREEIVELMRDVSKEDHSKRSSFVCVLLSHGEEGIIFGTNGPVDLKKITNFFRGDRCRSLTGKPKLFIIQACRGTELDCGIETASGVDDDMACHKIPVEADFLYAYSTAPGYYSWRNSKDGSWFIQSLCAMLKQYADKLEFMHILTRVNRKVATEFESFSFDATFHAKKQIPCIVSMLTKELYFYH
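Test system: Procaspase-3 D3A mutant, all three cleavage aspartates alanine | Dosing: Single dose, 8.5 µM nominal compound, 0.8% DMSO | Schedule: 1 h preincubation, 2 h reaction | Technique: 405 nm absorbance of p-nitroaniline, reads at 0 and 120 min | Repeats: One well per compound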
VIM-2 inh = blocks Pseudomonas aeruginosa VIM-2 metallo-beta-lactamase | purified VIM-2, nitrocefin hydrolysis, epi-absorbance fluorescence | inhibition, % at 5.6 µM | 0.89% of 290,000 active | AID 1527;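 active = inhibition above the mean of all tested compounds plus 3 SD, cutoff set per screening run, cut at about 7.5% in these data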;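 note: red hydrolysis product quenches plate fluorescence so inhibitors raise well fluorescence; 0% = enzyme with DMSO and 100% = DMSO without enzyme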
Neddylation inh = cullin neddylation inhibition. 0.58% of 360,000 active. AID 651699. TR-FRET cullin neddylation, biochemical. calls only at 25 µM; in the data active = inhibition above about 36%
proCasp7 act = activates human procaspase-7, counter-screen for procaspase-3 activators. activation, % at 8.5 µM. P55210. recombinant procaspase-7, Ac-DEVD-pNA absorbance 405 nm; D23A/D198A/D206A triple mutant, cannot self-cleave; scale: DMSO 0, 5 µM enzyme 100. AID 463210. 0.093% of 330,000 active;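 active = percent activation above the screen-wide mean plus 3 SD, cut at about 25% in these data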
Target sequence (P55210 whole entry D23A/D198A/D206A): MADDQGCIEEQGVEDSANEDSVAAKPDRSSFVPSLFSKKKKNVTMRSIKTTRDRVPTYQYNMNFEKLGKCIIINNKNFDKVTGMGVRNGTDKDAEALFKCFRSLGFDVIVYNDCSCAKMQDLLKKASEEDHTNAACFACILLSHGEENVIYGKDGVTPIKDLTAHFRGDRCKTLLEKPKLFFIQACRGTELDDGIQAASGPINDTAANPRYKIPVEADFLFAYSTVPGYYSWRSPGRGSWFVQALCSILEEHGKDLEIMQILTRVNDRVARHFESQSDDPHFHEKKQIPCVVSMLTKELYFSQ
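System: Uncleavable procaspase-7 mutant enzyme; Amount: 2 µM procaspase-7 mutant as dispensed; Schedule: 1 h compound preincubation, 2 h substrate cleavage, 25 °C; Measured by: 405 nm absorbance of p-nitroaniline; Evaluation: percent activation from buffer-corrected 0–120 min absorbance change; Control set: low DMSO alone, high DMSO plus 5 µM PC-7.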
* = called active by the depositor; i = inactive; · = not tested or not shown; + = active, no number.

SMILES	IMP-1 inh	PolyA inh	procasp3 activ	VIM-2 inh	Neddylation inh	proCasp7 act
CCCCn1c(O)c(/C=N/NC(=O)c2ccncc2)c(=O)[nH]c1=S	-2	-17	-26	-4	+	-29
COc1ccc(CCNC2CCCCCC2)cc1	-1	-5	2	-1	i	1
O=C1C(=O)c2cccc3cccc1c23	5.1*	-11	1	0	i	4
Cc1ccc(Cn2nc(C(=O)Nc3ccc(Br)cc3)cc2C)cc1	-3	-4	-2	-2	i	-1
C[N+]1(C)C2CC[C@H]1CC(OC(=O)C(CO)c1ccccc1)C2 (stereo partly drawn)	·	·	1	·	i	-11
CCOC(=O)c1c(C)n(Cc2ccco2)c2ccc(OC)cc12	-2	-4	3	0	i	5
Cn1c(=O)c2c(nc(N/N=C/c3c(O)n(C4CCCCC4)c(=S)[nH]c3=O)n2C)n(C)c1=O	-3	10	-5	-4	+	-4
Cc1cc(OCC(=O)N[C@@H](Cc2ccccc2)C(=O)O)c2c3c(c(=O)oc2c1)CCC3	-3	4	6	2	·	6
Cc1cc(OC(C)C(=O)NCC(O)c2ccccc2)c2c3c(c(=O)oc2c1)CCC3 (stereo not drawn)	0	7	4	3	·	4
COc1ccc(C(C)=O)cc1CC(C(=O)c1ccc(Br)cc1)N(C)C (stereo not drawn)	6.0*	6	7	2	i	9
Cc1cc(OCC(=O)N2CCC(C(N)=O)CC2)c2c3c(c(=O)oc2c1)CCCC3	-3	11	13	8.6*	·	4
CC(=O)c1ccc2c(c1)C1C(Cl)C(Sc3ccccc3[N+](=O)[O-])CC1C(c1ccccc1[N+](=O)[O-])N2 (stereo not drawn)	1	2	-9	-2	i	-10
O=P(O)(O)Cc1ccccc1OP(=O)(c1ccccc1)c1ccccc1	-2	8	0	9.9*	i	-1
N#CC(c1cccnc1)N1CCOCC1 (stereo not drawn)	-3	-4	-3	-1	i	-12
Cc1ccc(S(=O)(=O)N2Cc3cc(-c4cccc(F)c4)ccc3-n3nncc3C2)cc1	·	·	·	·	i	·
Clc1ccc2c(c1)C(c1ccccc1Cl)=NCc1nncn1-2	-1	-7	0	0	i	-6
O=C1NC(=O)C(CCc2ccncc2)(c2ccccc2)C(=O)N1	6.1*	15	0	-5	i	-5
O=C1CC=C2C3CC4N(CCC45c4cc(O)c(O)cc4N1C25)CC3=CCBr (stereo not drawn)	·	·	·	·	+	·
Cc1cccc(C)c1-n1nnnc1C(CCc1ccccc1)N1CCC2(CC1)C(=O)NCN2c1ccccc1 (stereo not drawn)	·	·	·	·	i	·
COC1C(O)C(C)OC(OC2C(Oc3cccc4c(O)c5c(=O)oc6ccc(C)c7c(=O)oc(c34)c5c67)OC(C)C(O)C2O)C1O (stereo not drawn)	·	·	·	·	+	·
Cc1nc2c(C(=O)N3CCC4(CC3)OCCO4)cnn2c(C)c1Cc1cccc(Cl)c1	1	-9	-7	-1	·	4
CCOC(=O)c1ccc(NC(=O)c2c(O)[nH]c(=O)[nH]c2=O)cc1	78*	-17	-5	59*	i	2
CC1(C)OC(c2ccccc2)=C/C(=C/C=C2C(=O)NC(=O)NC2=O)O1	4.6*	-15	-16	5	i	-27
COc1cc2c(cc1OC)-c1c(OC)c(OC)cc3c1[C@H](C2)N(C)CC3	-4	7	-1	3	i	4
N#Cc1c(Br)n(C2OC(CO)C(O)C2O)c2ncnc(N)c12 (stereo not drawn)	·	·	·	·	i	·
SMILES	IMP-1 inh	PolyA inh	procasp3 activ	VIM-2 inh	Neddylation inh	proCasp7 act
O=C(O)c1ccc(-[n+]2c(-c3ccccc3)cc(-c3ccccc3)cc2-c2ccccc2)cc1	·	6	0	·	i	0
COC(=O)C(O)(c1ccc(NC(=O)Oc2ccccc2)cc1)C(F)(F)F (stereo not drawn)	-3	8	-7	-3	i	2
O=C(NC1CN2CCC1CC2)c1cc(Cl)c([N+](=O)[O-])c2nc[nH]c12 (stereo not drawn)	-2	1	4	10*	i	1
NC(=O)c1c(NC(=O)c2ccc(S(=O)(=O)N(CCCl)CCCl)cc2)sc2c1CCCCC2	-1	·	1	-2	i	3
COc1ccc(C(=O)OC2CC3CCC(C2)[N+]3(C)[O-])cc1OC (stereo not drawn)	-2	-12	6	-4	i	-4
CCC(C)N1C(=O)/C(=C\c2cc3c4c(c2)CCCN4CCC3)C(=O)NC1=S (stereo not drawn)	-1	-11	-12	1	i	-11
Cc1c(C=C2C(=O)N(C)C(=S)N(C)C2=O)c2ccccc2n1CC(=O)NCC1CCCO1 (stereo not drawn)	19*	·	·	-4	i	·
Cc1ccc(OCC(=O)NCCN2CCN(C(=O)COc3ccc(C)cc3)CC2)cc1	-2	-7	-1	-1	i	8
CN1C(=O)/C(=C\c2ccc(N3CCCCCC3)cc2)C(=O)NC1=S	0	-19	0	0	i	-15
O=C1NC(=O)C(=Cc2ccc(-c3ccc(Cl)cc3)o2)C(=O)N1	3	0	-10	2	i	-25
COc1ccc(/C=N\N=C(N)N)cc1	-2	1	-11	0	i	-4
CCC1(c2ccccc2)C(=O)NC(=O)NC1=O	·	·	-2	·	i	-9
C[C@]12CC[C@H]3[C@@H](CCC4=CC(=O)CC[C@@H]43)[C@@H]1CC[C@@H]2O	·	·	6	·	i	0
CCOc1ccccc1C1SCC(=O)Nc2c1c(=O)[nH]n2C(CC)CC (stereo not drawn)	-1	11	-1	11*	i	5
Cc1cc(/C=C2\C(=O)NC(=O)N(c3ccc(Cl)cc3)C2=O)c(C)n1-c1sc2c(c1C#N)CCCC2	5.3*	1	-11	1	i	-28
COc1cc2c(cc1O)CC1c3c(cc(O)c(OC)c3-2)CCN1C (stereo not drawn)	-1	-11	4	0	+	8
C[C@]12CC[C@@H]3c4ccc(O)c(O)c4CC[C@H]3[C@@H]1CC[C@@H]2O	14*	-5	-18	1	i	-24
CC(=O)c1ccc2c(c1)C1C(Cl)C(Sc3ccccc3[N+](=O)[O-])CC1C(c1ccccc1)N2 (stereo not drawn)	5.7*	-22	-19	3	i	-21
NP(=O)(Oc1ccccc1)Oc1ccccc1	·	·	·	·	i	·
Cc1ccc(-c2nc(N(C)C3CCN(C)CC3)c3ccccc3n2)cc1	-3	-3	-2	11*	i	-1
Nc1ccnn1C1CCNCC1	25*	6	-13	-1	i	-3
